Test results taken from ChEMBL document CHEMBL3271980, “Synthesis and some pharmacological properties of oxytocin analogues having L-thiazolidine-4-carboxylic acid in position 7” (1976).

Experiments:
Type in all cases: functional
[1] = species on record: Rattus norvegicus; assay: Effect on rat blood pressure relative to bradykinin
[2] = species on record: Rattus norvegicus; assay: Effect on rat uterus activity relative to bradykinin
[3] = Induction of oxytocic activity in rat uterus
Method in brief: (§1)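 Purified analogues assayed for oxytocic, avian vasodepressor and rat pressor activity. Potency was measured against the U.S.P. posterior pituitary reference standard using a four-point assay design.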

[4] = test system: Gallus gallus; assay: Induction of vasodepressor activity in conscious chicken; method in brief: as §1
[5] = species on record: Rattus norvegicus; assay: Effect on pressor activity in rat; method in brief: as §1

| SMILES | Activity [1] [%] | Activity [2] [%] | Activity [3] [U/mg] | Activity [4] [U/mg] | Activity [5] [U/mg] |
| --- | --- | --- | --- | --- | --- |
| N=C(N)NCCC[C@H](NC(=O)[C@H](Cc1ccccc1)NC(=O)[C@@H]1CCCN1C(=O)[C@H](CO)NC(=O)[C@H](Cc1ccccc1)NC(=O)CNC(=O)[C@@H]1CSCN1C(=O)[C@@H]1CCCN1C(=O)[C@@H](N)CCCNC(=N)N)C(=O)O | 26 | 46 |  |  |  |
| CC[C@H](C)[C@@H]1NC(=O)[C@H](Cc2ccc(O)cc2)NC(=O)[C@@H](N)CSSC[C@@H](C(=O)N2CSC[C@H]2C(=O)N[C@@H](CC(C)C)C(=O)NCC(N)=O)NC(=O)[C@H](CC(N)=O)NC(=O)[C@H](CCC(N)=O)NC1=O |  |  | 1180 | 720 | 3.46 |
| CC[C@H](C)[C@@H]1NC(=O)[C@H](Cc2ccc(O)cc2)NC(=O)CCSSC[C@@H](C(=O)N2CSC[C@H]2C(=O)N[C@@H](CC(C)C)C(=O)NCC(N)=O)NC(=O)[C@H](CC(N)=O)NC(=O)[C@H](CCC(N)=O)NC1=O |  |  | 1538 | 2039 | 1.69 |
| CC[C@H](C)[C@@H]1NC(=O)[C@H](Cc2ccc(O)cc2)NC(=O)CCSSC[C@@H](C(=O)N2CCC[C@H]2C(=O)N[C@@H](CC(C)C)C(=O)NCC(N)=O)NC(=O)[C@H](CC(N)=O)NC(=O)[C@H](CCC(N)=O)NC1=O |  |  | 803 | 975 | 1.44 |
| CC[C@H](C)[C@@H]1NC(=O)[C@H](Cc2ccc(O)cc2)NC(=O)[C@@H](N)CSSC[C@@H](C(=O)N2CCC[C@H]2C(=O)N[C@@H](CC(C)C)C(=O)NCC(N)=O)NC(=O)[C@H](CC(N)=O)NC(=O)[C@H](CCC(N)=O)NC1=O [OXYTOCIN] |  |  | 546 | 507 | 3.1 |
